Measurements from ChEMBL document CHEMBL3352512, “Thiazolidone derivatives as inhibitors of chikungunya virus” (Eur J Med Chem, 2015).
The source made the active and inactive calls. No cut-off for these calls is given here.

Experiments:
Chikungunya virus [1] = assay: Antiviral activity against Chikungunya virus LR2006_OPY1 infected in african green monkey Vero cells assessed as reduction in virus-induced cytopathogenicity at 100 ug/mL after 3 days by cell titer-blue fluorescent assay; assay type: functional, cell-based
[2] = Cytotoxicity against african green monkey Vero cells assessed as reduction in cell viability after 72 hrs by cell titer-blue fluorescent assay; assay type: cell-based; conditions: chlorocebus sabaeus
Procedure, shortened: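 Uninfected Vero (CCL-81) cells were seeded at 1 × 10^5 cells/mL, grown for 24 h at 37°C with 5% CO2, then exposed to compound at 4 to 4000 µg/mL for 72 h. CellTiter-Blue was added for 2 h in the dark, and fluorescence was read at 560/590 nm. Viability is given as % of control, from at least three repeats.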

Chikungunya virus [3] = assay: Antiviral activity against Chikungunya virus LR2006_OPY1 infected in african green monkey Vero cells assessed as reduction in virus-induced cytopathogenicity after 3 days by cell titer-blue fluorescent assay; assay type: functional, cell-based; conditions: 72 h

Row | Structure (SMILES) | inhibition (Chikungunya virus [1]) | CC50 at 72 h [2] | IC50 (Chikungunya virus [3])
1 | COc1ccc(/C=C2\SC(=S)NC2=O)cc1 | inactive | > 100 µM | 
2 | O=C1NC(=S)S/C1=C\c1cccs1 | inactive | > 100 µM | 
3 | NC1=NC(=O)/C(=C/c2ccccc2[N+](=O)[O-])S1 |  | > 100 µM | 40.1 µM
4 | O=C1NC(=S)S/C1=C\c1ccccc1[N+](=O)[O-] | inactive | > 100 µM | 
5 | O=C1NC(=S)S/C1=C\c1ccc(O)cc1 | inactive | > 100 µM | 
6 | O=C1NC(=S)S/C1=C\c1ccc2ccccc2c1 |  | > 100 µM | 3.6 µM
7 | CN(C)c1ccc(/C=C2\SC(=S)NC2=O)cc1 | inactive | > 100 µM | 
8 | N=C1NC(=O)/C(=C/c2ccc(O)cc2)S1 [MIRIN] | inactive | > 100 µM | 
9 | O=C1NC(=S)S/C1=C\c1ccc(Cl)cc1 | inactive | > 100 µM | 
